Reference: ChEMBL document CHEMBL1158478, “Synthesis and biological evaluation of guanidino compounds endowed with subnanomolar affinity as competitive inhibitors of maize polyamine oxidase” (J Med Chem, 2009)
The source made the active and inactive calls. No cut-off for these calls is given here.

Key:
Polyamine oxidase 1 = target: T1, Polyamine oxidase 1 (Zea mays, UniProt O64411); assay: Inhibition of maize PAO at pH 6.5 by spectrophotometry-based Dixon plot method
T1 sequence (O64411 whole entry): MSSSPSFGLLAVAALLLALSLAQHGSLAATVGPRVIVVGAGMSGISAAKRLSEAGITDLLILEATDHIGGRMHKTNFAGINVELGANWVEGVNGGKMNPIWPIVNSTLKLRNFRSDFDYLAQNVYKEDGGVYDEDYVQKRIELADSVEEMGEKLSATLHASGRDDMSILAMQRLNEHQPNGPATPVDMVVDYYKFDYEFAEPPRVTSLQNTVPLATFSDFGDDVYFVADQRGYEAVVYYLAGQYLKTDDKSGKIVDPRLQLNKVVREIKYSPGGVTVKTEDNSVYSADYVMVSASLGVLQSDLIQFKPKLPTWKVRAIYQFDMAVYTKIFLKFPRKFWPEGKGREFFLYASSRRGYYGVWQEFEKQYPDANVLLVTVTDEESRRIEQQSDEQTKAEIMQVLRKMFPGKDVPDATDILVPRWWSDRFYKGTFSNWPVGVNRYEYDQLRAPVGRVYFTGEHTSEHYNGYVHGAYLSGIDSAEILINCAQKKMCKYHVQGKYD
Outline: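 H₂O₂ was detected by peroxidase-coupled 4-aminoantipyrine/3,5-dichloro-2-hydroxybenzenesulfonate adduct at 515 nm. Ki was obtained by the Dixon method. Mean of three experiments, each in duplicate.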

HeLa [1] = assay: Antiproliferative activity against human HeLa cells at 1 uM after 72 hrs by MTT assay; type: functional, cell-based
Outline: (§1)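 Cells seeded at 2.5 × 10³ cells/well in DMEM with 10% FBS and allowed to adhere. They were then exposed to the test compound (0.1-10 μM) for 24, 48, 72 and 96 h. MTT reduction was read at 550 nm, and viability was taken as OD treated / OD untreated control × 100. At least three independent experiments, compared by two-way ANOVA.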

U373 MG [2] = assay: Cytostatic activity in human U373MG cells at 1 uM after 48 hrs by trypan blue assay; type: functional, cell-based; details: U-373MG ATCC
Outline: (§2)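 Cells seeded in DMEM with 10% FBS at 2.5 × 10³ cells/well and allowed to adhere. They were then incubated with or without 1 μM compound for 0, 24, 48, 72 and 96 h. Trypan blue exclusion was used: unstained cells were counted twice in a Neubauer chamber, in duplicate, and reported as living cell number (×10⁷). At least three independent runs, with two-way ANOVA against control.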

U-373MG ATCC [3] = assay: Cytotoxicity against human U373MG cells at 10 uM after 24 to 96 hrs by MTT assay; type: functional, cell-based; outline: as §1
HeLa [4] = assay: Cytostatic activity in human HeLa cells at 1 uM after 72 hrs by trypan blue assay; type: functional, cell-based; outline: as §2
HeLa [5] = assay: Cytotoxicity against human HeLa cells at 10 uM after 24 to 96 hrs by MTT assay; type: functional, cell-based; outline: as §1
U-373MG ATCC [6] = assay: Antiproliferative activity against human U373MG cells at 1 uM after 96 hrs by MTT assay; type: functional, cell-based; outline: as §1
HeLa [7] = assay: Antiproliferative activity against human HeLa cells at 1 uM after 48 hrs by MTT assay; type: functional, cell-based; outline: as §1
U-373MG ATCC [8] = assay: Antiproliferative activity against human U373MG cells at 1 uM after 48 hrs by MTT assay; type: functional, cell-based; outline: as §1
HeLa [9] = assay: Cytostatic activity in human HeLa cells at 1 uM after 96 hrs by trypan blue assay; type: functional, cell-based; outline: as §2
HeLa [10] = assay: Antiproliferative activity against human HeLa cells at 1 uM after 96 hrs by MTT assay; type: functional, cell-based; outline: as §1
HeLa [11] = assay: Cytostatic activity in human HeLa cells at 1 uM after 48 hrs by trypan blue assay; type: functional, cell-based; outline: as §2
U373 MG [12] = assay: Cytostatic activity in human U373MG cells at 1 uM after 72 hrs by trypan blue assay; type: functional, cell-based; details: U-373MG ATCC; outline: as §2
U-373MG ATCC [13] = assay: Antiproliferative activity against human U373MG cells at 1 uM after 72 hrs by MTT assay; type: functional, cell-based; outline: as §1
U373 MG [14] = assay: Cytostatic activity in human U373MG cells at 1 uM after 96 hrs by trypan blue assay; type: functional, cell-based; details: U-373MG ATCC; outline: as §2

N=C(NCCCCCN)NCCC1CCCCC1
Ki (Polyamine oxidase 1): 1720 nM

CC(C)=CCNC(N)=NCCCCCCCCNCCCCCCCCN=C(N)N
Ki (Polyamine oxidase 1): 3 nM

NCCCCCN=C(N)NC/C=C/c1ccccc1
Ki (Polyamine oxidase 1): 1530 nM

CC(C)=CCNC(N)=NCCCCN=C(N)N
Ki (Polyamine oxidase 1): 700 nM

CC(C)=CCNC(N)=Nc1ccc(CN)cc1
Ki (Polyamine oxidase 1): 18000 nM

CC(C)=CCNC(=N)NCCCCCN
Ki (Polyamine oxidase 1): 10 nM

NCCCCN=C(N)Nc1ccc(F)cc1
Ki (Polyamine oxidase 1): 630 nM

CC(C)=CCN=C(N)NCCCCN=C(N)NCC=C(C)C
Ki (Polyamine oxidase 1): 1500 nM

N=C(N)NCCCCCCCCNCCCCCCCCNC(=N)N [IMINOCTADIENE]
Ki (Polyamine oxidase 1): 7.5 nM

NCCCCCN=C(N)NCC1CC1
Ki (Polyamine oxidase 1): 2580 nM

N=C(N)NCCCCN [AGMATINE]
Ki (Polyamine oxidase 1): 3000 nM

CC(C)=CCN=C(N)NCCCCCCCCNCCCCCCCCN=C(N)NCC=C(C)C
Ki (Polyamine oxidase 1): 1.7 nM

NCCCCCCCCN [DIAMINOOCTANE]
Ki (Polyamine oxidase 1): 300 nM

CC(C)=CCNC(=N)NCCCNCCCN
Ki (Polyamine oxidase 1): 1210 nM

C#CCNC(=N)NCCCCN
Ki (Polyamine oxidase 1): 250 nM

N=C(N)NCCCCCCCCNCCCCCCCCNC(=N)NCC1CC1
Activity (HeLa [1]): Active
Ki (Polyamine oxidase 1): 0.08 nM
Activity (U373 MG [2]): Active
Activity (U-373MG ATCC [3]): Active
Activity (HeLa [4]): Active
Activity (HeLa [5]): Active
Activity (U-373MG ATCC [6]): Active
Activity (HeLa [7]): Active
Activity (U-373MG ATCC [8]): Active
Activity (HeLa [9]): Active
Activity (HeLa [10]): Active
Activity (HeLa [11]): Active
Activity (U373 MG [12]): Active
Activity (U-373MG ATCC [13]): Active
Activity (U373 MG [14]): Active

C=C(C)CCNC(N)=NCCCCCCCCNCCCCCCCCN=C(N)N
Ki (Polyamine oxidase 1): 0.5 nM

CC(C)=CCNC(=N)NCCCCCCN
Ki (Polyamine oxidase 1): 22 nM

C=CCNC(=N)NCCCCN
Ki (Polyamine oxidase 1): 130 nM

CC(C)=CCNC(=N)NCCCCN
Ki (Polyamine oxidase 1): 15 nM

C#CCNC(N)=NCCCCCCCCNCCCCCCCCN=C(N)N
Ki (Polyamine oxidase 1): 0.7 nM

NC(N)=NCCCCCCCCNCCCCCCCCN=C(N)NCc1ccccc1
Ki (Polyamine oxidase 1): 1 nM

C/C=C/CNC(=N)NCCCCCCCCNCCCCCCCCNC(=N)N
Ki (Polyamine oxidase 1): 1.1 nM

COc1cccc(CNC(N)=NCCCCCN)c1
Ki (Polyamine oxidase 1): 1150 nM
